Screening data (PubChem BioAssay)
DNMT1 inh – DNMT1 (human) enzyme inhibition; P26358; inhibition (reported as % activation of signal), % at 10 µM; AID 588458; 360,000 tested, 0.83% active; DNMT1 molecular beacon, Hinp1I cleavage, fluorescence; in the data active means inhibition above about 50%
STEP inh – blocks human striatal-enriched tyrosine phosphatase; P54829; recombinant STEP, OMFP fluorogenic substrate, fluorescence; inhibition, % at 20 µM; 360,000 tested, 0.25% active; AID 588621;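 active means inhibition at 20 µM, scaled per plate between control wells, above about 37%, limit read from the data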
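Measure: Control-normalized % inhibition with plate pattern correction | Test system: STEP phosphatase, cell-free reaction | Medium: pH 6.0 Bis-Tris with DTT and Tween 20 | Technique: Fluorescence, 480/540 nm | Times: Reaction 20 min, ambient temperature | Doses: Single compound dose of 20 µM, 1% DMSO final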
HKDC1 inhibitor – blocks human hexokinase HKDC1 activity. inhibition, % at 20 µM. AID 493160. recombinant HKDC1, G6PDH/diaphorase resazurin coupled fluorescence. 340,000 tested, 0.16% active. Q2TB90;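 active means inhibition above about 35% when tested at 20 µM, limit read from the data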
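Material: recombinant HKDC1 hexokinase; Amount: HKDC1 at 5 µg/mL; Medium: Tris pH 8.0 buffer with MgCl2, Tween-20, BSA, BME; Schedule: 90 min reaction incubation at room temperature, dark; Technique: coupled resazurin fluorescence, excitation 525 nm, emission 613 nm.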
SUMO1-SIM PPI – modulators of human SUMO1-mediated protein-protein interactions; P63165; SUMO1 binding to a labelled peptide, TR-FRET, 1 h; inhibition, % at 20 µM; 360,000 tested, 0.33% active; AID 602429; in the data active means inhibition above about 37%
Target sequence (P63165 whole entry, looked up): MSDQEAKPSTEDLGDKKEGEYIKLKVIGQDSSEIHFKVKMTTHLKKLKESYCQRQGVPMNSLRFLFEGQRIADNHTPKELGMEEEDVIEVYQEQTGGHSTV
LMPTP inh – LMPTP (human) inhibition; P24666; recombinant LMPTP-A, OMFP fluorogenic substrate, fluorescence intensity; inhibition, % at 20 µM; 360,000 tested, 0.22% active; AID 651560;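 active means compounds that cut the enzyme signal by at least half of the control window in the single-dose screen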
Target sequence (P24666 whole entry, looked up): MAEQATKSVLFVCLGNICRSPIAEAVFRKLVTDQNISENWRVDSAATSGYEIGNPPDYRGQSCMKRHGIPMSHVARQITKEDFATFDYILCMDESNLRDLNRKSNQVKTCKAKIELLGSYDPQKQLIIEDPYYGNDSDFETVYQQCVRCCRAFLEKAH
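test system = LMPTP-A | amount = 0.625 nM LMPTP-A final | reagent = fluorogenic phosphatase substrate OMFP at 400 µM final | incubation = 50 min at room temperature | benchmarks = no-enzyme low control, uninhibited high control | medium = Bis-Tris pH 6.0, DTT, detergent | signal = fluorescence intensity of OMFP turnover product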
Scp1 inh – inhibitors of human Scp-1 phosphatase | Q9GZU7 | Recombinant Scp1, phosphopeptide, malachite green phosphate absorbance | inhibition, % at 20 µM | 340,000 tested, 0.88% active;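 active means inhibition above about 50% at 20 µM, limit read from the data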
Target sequence (Q9GZU7 76-261 limits assumed): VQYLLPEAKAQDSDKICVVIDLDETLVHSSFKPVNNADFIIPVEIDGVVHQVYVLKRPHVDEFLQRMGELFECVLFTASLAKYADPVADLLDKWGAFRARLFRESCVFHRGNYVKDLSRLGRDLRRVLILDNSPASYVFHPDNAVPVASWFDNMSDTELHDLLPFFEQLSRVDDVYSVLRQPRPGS
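Material: truncated SCP-1 phosphatase (76-261aa) / Buffer or medium: 50 mM Tris acetate pH 5.5, 0.005% Tween-20, 10 mM MgCl2 / Compound dosing: one concentration, 20 µM, with 1.0% DMSO / Incubation: 45 min room-temperature reaction, 5 min colour, 30 min stabiliser / Detection: colorimetric free-phosphate detection, absorbance 630 nm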
DNMT1 inh conf – DNMT1 inhibition confirmation, single concentration; inhibition, % at 10 µM; DNMT1 molecular beacon HinP1I cleavage, fluorescence; shares compounds with DNMT1 inh; 2,300 tested, 8% active;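 active means average inhibition of at least 30% in the single-concentration confirmation test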
Beacon interf – counter-screen for DNMT1 inhibitors: spectral interference | shares compounds with DNMT1 inh | DNMT1 molecular beacon spectral interference counterscreen, fluorescence 485/520 | activation (fluorescence interference), % at 10 µM | 2,300 tested, 1% active;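 active means activation of at least 30% at 10 µM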;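 further: DNMT1 catalytic domain with a HinP1I cleavage step and a FAM/dabcyl DNA beacon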
Numbers stand for hits; n = inactive; x = no result given. This is a sample that favours compounds with a hit; in the whole collection about 1.8% have one here.

SMILES	DNMT1 inh	STEP inh	HKDC1 inhibitor	SUMO1-SIM PPI	LMPTP inh	Scp1 inh	DNMT1 inh conf	Beacon interf
Cc1cc(COc2ccccc2)oc1C(=O)O	n	n	n	n	n	n	x	x
C(=Nc1cccc2c(N=Cc3ccco3)cccc12)c1ccco1	n	n	n	n	n	n	x	x
CCC1(CC)C(=O)Nc2ccccc21	75	n	n	n	n	n	n	n
COc1cc2c(C#N)c(N3CCCC3)nc(N)c2c(N)n1	99	n	n	56	n	n	n	n
N#Cc1cn(-c2ccccc2)nc1-c1cc2ccccc2oc1=O	n	n	n	n	n	n	x	x
CC(OC(=O)c1ccc2ncsc2c1)C(=O)Nc1cccc(Cl)c1 (stereo not drawn)	n	n	n	n	n	n	x	x
Cc1ccc2nc(N/N=C\c3ccc([N+](=O)[O-])o3)nc(-c3ccccc3)c2c1	n	n	n	n	n	n	x	x
CCN1CCN(c2ccc(NC(=O)c3ccccc3F)cc2Cl)CC1	n	n	n	n	n	n	x	x
CCc1ccc(S(=O)(=O)Nc2c(C)nc3nc[nH]n3c2=O)cc1	n	n	n	n	n	n	x	x
CCOc1ccc(NC(=S)Nc2ccc3nsnc3c2)cc1	85.1	n	n	50.0	n	n	n	n
CNC(=O)CSc1nnc(SCCC(=O)O)s1	73	n	n	n	n	n	n	n
Clc1ccc2c(N/N=C/c3ccc(Br)cc3)ccnc2c1	66	n	n	n	n	n	n	n
Cc1cc(=O)n2[nH]c(-c3ccsc3-n3c(C)ccc3C)cc2n1	67	n	n	n	n	n	n	n
CCc1nnc(N/N=C/c2cc(Br)c(O)cc2O)n1N	n	n	n	n	n	n	x	x
O=C(O)c1ccc2c(c1)C(=O)/C(=C\c1ccco1)C2=O	79.8	n	n	n	n	54.2	n	n
CC(C)(C)OC(=O)N1CCN(C(=O)c2ncn3c2c(=O)[nH]c2ccccc23)CC1	n	n	x	n	n	x	x	x
COc1ccc(CN2CC(=O)N3[C@H]4c5ccccc5OC[C@@H]4[C@H](c4ccccc4)[C@]3(C)C2=O)cc1	n	n	n	n	n	n	x	x
Cc1ccccc1OCCC(=O)OCC(=O)N1c2ccccc2NC(=O)C1(C)C	n	n	n	n	n	n	x	x
N=C1C(c2nc(-c3ccc(Br)cc3)cs2)=C(O)CN1NC(=O)c1ccc([N+](=O)[O-])cc1	56	n	n	n	n	n	n	n
O=Cc1cn(-c2ccccc2)nc1-c1cc2c(ccc3ccccc32)oc1=O	53	n	n	n	n	n	n	n
CCc1ccc(NC(=O)CNS(=O)(=O)c2c(C)noc2C)cc1	68	n	n	n	n	n	n	n
Clc1ccc2c(N/N=C/c3cccnc3)ccnc2c1	n	n	n	n	n	n	x	x
CCCCNC(=O)C1C(c2ccc(OC)cc2)=Nc2ccccc2N1C(=O)c1ccc2ncccc2c1 (stereo not drawn)	x	x	x	n	n	x	x	x
COc1ccc(CNC(=O)CN(c2cccc([N+](=O)[O-])c2)S(C)(=O)=O)cc1	n	n	n	n	n	n	x	x
O=c1c2ccccc2sn1-c1ccc(Cl)cc1Cl	n	n	x	n	n	x	x	x
COCc1cc(=O)n2[nH]c(-c3ccsc3-n3c(C)ccc3C)cc2n1	68	n	n	45	n	n	n	n
COc1ccc2oc(C(=O)Nc3ccc(N4CCOCC4)cc3)c(C)c2c1	51	n	n	n	n	n	n	n
CCOc1ccc2oc(C(=O)Nc3nccs3)c(C)c2c1	67.9	n	n	n	n	n	n	n
